Results from ChEMBL document CHEMBL1146752, “Oxamyl dipeptide caspase inhibitors developed for the treatment of stroke” (Bioorg Med Chem Lett, 2004).
pIC50: −log10 of the molar value.

Experiments:
[1] = system: THP-1; experiment: Inhibitory activity evaluated against human THP-1 cell line in cellular assay; format: functional, cell-based
Summary of the method: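 Human cells (monocytes; THP-1 line) in a caspase-1-dependent cellular assay run for 24 h at 37 °C. Read-out is IC50 (µM).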

[2] = species: Rattus norvegicus; experiment: Inhibitory activity evaluated against rat Con A embryonic cortical neurons in cellular assay; format: functional
[3] = system: SKW 6.4; experiment: Inhibitory activity was evaluated against human SKW 6.4 cell line in cellular assay; format: functional, cell-based
Summary of the method: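 Cellular assay (Con A; SKW 6.4 cells) run for 24 h at 37 °C. Read-out is IC50 (µM).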

[4] = system: Jurkat; experiment: Inhibitory activity evaluated against human jurkat cell line in cellular assay; format: functional, cell-based
Summary of the method: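 Human Jurkat cells, in an assay where caspase-8 is relevant but other caspases also contribute. Run for 24 h at 37 °C. Read-out is IC50 (µM).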

Compound	pIC50 [1]	pIC50 [2]	pIC50 [3]	pIC50 [4]
CC(C)[C@H](NC(=O)C(=O)Nc1cccc2ccccc12)C(=O)N[C@@H](CC(=O)O)C(=O)COc1ccc(-c2ccccc2)cc1	5.95	< 4.30		
O=C(O)C[C@H](NC(=O)C1CCC(NC(=O)C(=O)Nc2cccc3ccccc23)C1)C(=O)COc1c(F)c(F)cc(F)c1F (some centres not stated)	6.03	5.60		
CC(C)[C@H](NC(=O)C(=O)Nc1ccccc1I)C(=O)N[C@@H](CC(=O)O)C(=O)COc1c(F)c(F)cc(F)c1F	5.82	6.00	5.81	7.09
O=C(O)C[C@H](NC(=O)C1Cc2ccccc2N1C(=O)C(=O)Nc1cccc2ccccc12)C(=O)COc1c(F)c(F)cc(F)c1F (some centres not stated)	4.65	4.30		
O=C(O)C[C@H](NC(=O)C1CCCCN1C(=O)C(=O)Nc1cccc2ccccc12)C(=O)COc1c(F)c(F)cc(F)c1F (some centres not stated)		4.80		
CC(C)[C@H](NC(=O)C(=O)Nc1c(F)cccc1F)C(=O)N[C@@H](CC(=O)O)C(=O)COc1c(F)c(F)cc(F)c1F	6.42	6.00	5.79	6.87
CCCCCCCc1ccc(NC(=O)C(=O)N[C@H](C(=O)N[C@@H](CC(=O)O)C(=O)COc2c(F)c(F)cc(F)c2F)C(C)C)cc1	5.18	< 4.30	4.89	6.57
CC(C)[C@H](NC(=O)C(=O)Nc1cc(C(C)(C)C)ccc1C(C)(C)C)C(=O)N[C@@H](CC(=O)O)C(=O)COc1c(F)c(F)cc(F)c1F	5.58	5.70	5.73	7.77
CC(C)[C@H](NC(=O)C(=O)NCCc1ccccc1)C(=O)N[C@@H](CC(=O)O)C(=O)COc1c(F)c(F)cc(F)c1F	7.10	5.46	6.21	5.33
CC(C)[C@H](NC(=O)C(=O)Nc1cccc(Oc2ccccc2)c1)C(=O)N[C@@H](CC(=O)O)C(=O)COc1c(F)c(F)cc(F)c1F	5.73	5.96	5.70	5.94
CC(C)[C@H](NC(=O)C(=O)Nc1ccccc1Oc1ccccc1)C(=O)N[C@@H](CC(=O)O)C(=O)COc1c(F)c(F)cc(F)c1F	5.75	5.60	5.75	6.18
CC(C)[C@H](NC(=O)C(=O)Nc1ccccc1Br)C(=O)N[C@@H](CC(=O)O)C(=O)COc1c(F)c(F)cc(F)c1F	6.27	6.40		6.45
CC(C)[C@H](NC(=O)C(=O)Nc1ccccc1Cc1ccccc1)C(=O)N[C@@H](CC(=O)O)C(=O)COc1c(F)c(F)cc(F)c1F	6.74	5.70	5.81	8.05
CC(C)[C@H](NC(=O)C(=O)Nc1cccc2ccccc12)C(=O)N[C@@H](CC(=O)O)C(=O)COc1ccc2ccccc2c1	5.71	5.14		
CNC(=O)C(=O)N[C@H](C(=O)N[C@@H](CC(=O)O)C(=O)COc1c(F)c(F)cc(F)c1F)C(C)C	5.91	5.15	5.98	6.96
O=C(O)C[C@H](NC(=O)[C@H](CCc1ccccc1)NC(=O)C(=O)Nc1cccc2ccccc12)C(=O)COc1c(F)c(F)cc(F)c1F	5.12	5.52		
O=C(O)C[C@H](NC(=O)[C@H](Cc1ccccc1)NC(=O)C(=O)Nc1cccc2ccccc12)C(=O)COc1c(F)c(F)cc(F)c1F	5.90	5.57		
O=C(O)C[C@H](NC(=O)C(NC(=O)C(=O)Nc1cccc2ccccc12)c1ccccc1)C(=O)COc1c(F)c(F)cc(F)c1F (some centres not stated)	5.56	6.30		
CC(C)C[C@H](NC(=O)C(=O)Nc1cccc2ccccc12)C(=O)N[C@@H](CC(=O)O)C(=O)COc1c(F)c(F)cc(F)c1F		5.59		5.60
CC(C)[C@H](NC(=O)C(=O)Nc1cccc2ccccc12)C(=O)N[C@@H](CC(=O)O)C(=O)COc1c(F)cc(F)cc1F		6.52		8.28

Compound	pIC50 [1]	pIC50 [2]	pIC50 [3]	pIC50 [4]
O=C(O)C[C@H](NC(=O)C(NC(=O)C(=O)Nc1cccc2ccccc12)C1CCCCC1)C(=O)COc1c(F)c(F)cc(F)c1F (some centres not stated)	5.84	5.82		
CC(C)[C@H](NC(=O)C(=O)Nc1cccc2ccccc12)C(=O)N[C@@H](CC(=O)O)C(=O)COc1c(F)c(F)cc(F)c1F		6.26		8.21
CC(C)(C)C(NC(=O)C(=O)Nc1cccc2ccccc12)C(=O)N[C@@H](CC(=O)O)C(=O)COc1c(F)c(F)cc(F)c1F (some centres not stated)	6.57	5.54		
CC(C)[C@H](NC(=O)C(=O)N(C)c1cccc2ccccc12)C(=O)N[C@@H](CC(=O)O)C(=O)COc1c(F)c(F)cc(F)c1F		< 4.30	< 4.00	< 4.00
CC(C)[C@H](NC(=O)C(=O)Nc1cccc2ccccc12)C(=O)N[C@@H](CC(=O)O)C(=O)COP(C)(=O)c1ccccc1 (some centres not stated)	7.05	5.70		
CC(C)C[C@H](NC(=O)C(=O)Nc1cccc2ccccc12)C(=O)N[C@@H](CC(=O)O)C(=O)COc1c(F)cc(F)cc1F		5.34		6.27
CC(C)[C@H](NC(=O)C(=O)Nc1ccccc1C(F)(F)F)C(=O)N[C@@H](CC(=O)O)C(=O)COc1c(F)c(F)cc(F)c1F	6.09	6.19	6.64	8.77
CC(C)[C@H](NC(=O)C(=O)Nc1cccc2ccccc12)C(=O)N[C@@H](CC(=O)O)C(=O)COc1cccc2ccccc12	5.51	5.57		
COc1ccccc1NC(=O)C(=O)N[C@H](C(=O)N[C@@H](CC(=O)O)C(=O)COc1c(F)c(F)cc(F)c1F)C(C)C	6.40	5.60	5.92	6.51
CC(C)[C@H](NC(=O)C(=O)Nc1cccc2ccccc12)C(=O)N[C@@H](CC(=O)O)C(=O)COS(=O)c1ccccc1 (some centres not stated)	5.08	< 4.30		
CC(C)[C@H](NC(=O)C(=O)Nc1cccc2ccccc12)C(=O)N[C@@H](CC(=O)O)C(=O)COc1c(F)cccc1F	6.32	6.35		
COC(=O)c1cc(OCC(=O)[C@H](CC(=O)O)NC(=O)[C@@H](NC(=O)C(=O)Nc2cccc3ccccc23)C(C)C)no1	6.55	5.05		
CC(C)[C@H](NC(=O)C(=O)Nc1cccc2ccccc12)C(=O)N[C@@H](CC(=O)O)C(=O)COP(=O)(c1ccccc1)c1ccccc1	6.19	6.19		
CCCCC(NC(=O)C(=O)Nc1cccc2ccccc12)C(=O)N[C@@H](CC(=O)O)C(=O)COc1c(F)c(F)cc(F)c1F (some centres not stated)		6.00		
CC(C)[C@H](NC(=O)C(=O)Nc1cccc2ccccc12)C(=O)N[C@@H](CC(=O)O)C(=O)COc1ccnc(C(F)(F)F)n1	6.60	5.70		
CC(C)C[C@H](NC(=O)C(=O)Nc1cccc2ccccc12)C(=O)N[C@@H](CC(=O)O)C(=O)COC(=O)c1c(Cl)cccc1Cl		6.30		5.89
CC(C)[C@H](NC(=O)C(=O)Nc1cccc2ccccc12)C(=O)N[C@@H](CC(=O)O)C(=O)COC(=O)c1c(Cl)cccc1Cl		6.46		8.37
CC(C)[C@H](NC(=O)C(=O)NC(c1ccccc1)c1ccccc1)C(=O)N[C@@H](CC(=O)O)C(=O)COc1c(F)c(F)cc(F)c1F	6.77	5.14		< 3.70
CC(C)[C@H](NC(=O)C(=O)NOCc1ccccc1)C(=O)N[C@@H](CC(=O)O)C(=O)COc1c(F)c(F)cc(F)c1F	< 4.49	4.82		4.51
